Data on 20 compounds can be found in ChEMBL document CHEMBL4138318, “Discovery of 5-Cyano-6-phenylpyrimidin Derivatives Containing an Acylurea Moiety as Orally Bioavailable Reversal Agents against P-Glycoprotein-Mediated Mutidrug Resistance” (J Med Chem, 2018).

Series [1] addresses T1, ATP-dependent translocase ABCB1 (Homo sapiens, UniProt P08183). Briefly: Inhibition of ABCB1 in human SW620/AD300 cells assessed as potentiation of paclitaxel-induced cytotoxicity after 72 hrs by MTT assay. In kind it is cell-based. In a few lines:
(§1)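 SW620/AD300 cells (~5×10^3/well) treated with graded paclitaxel with or without modulator (2 µM, or 0.5-2 µM in dose series; 0.1% DMSO solvent control) for 72 h; MTT (5 mg/mL stock) added 4 h, absorbance 490 nm. IC50 as mean ± SD of three independent runs; reversal fold = paclitaxel IC50 without/with modulator.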
Background: Tetrazolium dyes change colour on reduction, which living cells bring about.

In series [2] the target is T1, ATP-dependent translocase ABCB1. Briefly: Inhibition of ABCB1 in human SW620/AD300 cells assessed as potentiation of paclitaxel-induced cytotoxicity by measuring fold reduction in paclitaxel IC50 at 2 uM after 72 hrs by MTT assay relative to paclitaxel alone. In kind it is cell-based. In a few lines: as §1
Series [3] can be described thus: Cytotoxicity against human SW620/AD300 cells assessed as survival at 2 uM after 72 hrs by MTT assay relative to control. In kind it is cell-based. Particulars: read-out: Survival.
The nature of series [4]: Cytotoxicity against human SW620 cells assessed as survival at 2 uM after 72 hrs by MTT assay relative to control. In kind it is cell-based, SW-620. The settings on record: read-out: Survival.
Another series has as its system SW620/AD300. Briefly: Effect on subcellular localization of ABCB1 in human SW620/AD300 cells at 2 uM after 48 hrs by Hoechst 33258 staining-based immunofluorescence assay. It counts as functional, cell-based. In a few lines: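 About 1×10^4 cells on coverslips incubated with compound 48 h, fixed in 4% paraformaldehyde ≥20 min, blocked 2 h in PBS with 5% BSA, anti-ABCB1 primary overnight at 4℃, Alexa Fluor 488 anti-goat secondary 2 h, nuclei stained with Hoechst 33258 20 min; imaged by laser scanning confocal microscopy.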

The target in series [5] is T1, ATP-dependent translocase ABCB1. Briefly: Inhibition of ABCB1 in human SW620/AD300 cells assessed as potentiation of paclitaxel-induced cytotoxicity by measuring fold reduction in paclitaxel IC50 at 0.5 uM after 72 hrs by MTT assay. In kind it is cell-based. In a few lines:
as §1

In the next series the target is Cytochrome P450 3A4 (Homo sapiens, UniProt P08684). Briefly: Inhibition of recombinant human CYP3A4 up to 32 uM in presence of NADPH generating system by fluorescence assay. It counts as ADME. The settings on record: recombinant enzyme.
Series [6] has as its target T1, ATP-dependent translocase ABCB1. Briefly: Inhibition of ABCB1 in human SW620/AD300 cells assessed as potentiation of paclitaxel-induced cytotoxicity by measuring fold reduction in paclitaxel IC50 at 1 uM after 72 hrs by MTT assay. In kind it is cell-based. In a few lines: as §1
Series [7] shares this target. Briefly: Inhibition of ABCB1 in human SW620/AD300 cells assessed as decrease in rhodamine 123 efflux up to 4 uM preincubated for 4 hrs followed by 30 mins incubation in Rho-123 containing medium and subsequent incubation in Rho-123 free medium up to 120 mins by flow cytometry. In kind it is cell-based. In a few lines:
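Cells loaded with rhodamine 123 as in the accumulation assay (4 h compound pre-exposure, 1 µg/mL dye 30 min, 37℃), then kept in dye-free medium with or without reversal agent for 30, 60, 90 or 120 min at 37℃; intracellular fluorescence read by flow cytometry at 488/530 nm. Three independent experiments.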
(Flow cytometry measures light scatter and fluorescence of single cells or particles in a stream.)

Each structure is given as a SMILES string. Active and inactive are the calls of the source. The calls are words filed in the database; no cut-off is given here.

T1 sequence (P08183 whole entry): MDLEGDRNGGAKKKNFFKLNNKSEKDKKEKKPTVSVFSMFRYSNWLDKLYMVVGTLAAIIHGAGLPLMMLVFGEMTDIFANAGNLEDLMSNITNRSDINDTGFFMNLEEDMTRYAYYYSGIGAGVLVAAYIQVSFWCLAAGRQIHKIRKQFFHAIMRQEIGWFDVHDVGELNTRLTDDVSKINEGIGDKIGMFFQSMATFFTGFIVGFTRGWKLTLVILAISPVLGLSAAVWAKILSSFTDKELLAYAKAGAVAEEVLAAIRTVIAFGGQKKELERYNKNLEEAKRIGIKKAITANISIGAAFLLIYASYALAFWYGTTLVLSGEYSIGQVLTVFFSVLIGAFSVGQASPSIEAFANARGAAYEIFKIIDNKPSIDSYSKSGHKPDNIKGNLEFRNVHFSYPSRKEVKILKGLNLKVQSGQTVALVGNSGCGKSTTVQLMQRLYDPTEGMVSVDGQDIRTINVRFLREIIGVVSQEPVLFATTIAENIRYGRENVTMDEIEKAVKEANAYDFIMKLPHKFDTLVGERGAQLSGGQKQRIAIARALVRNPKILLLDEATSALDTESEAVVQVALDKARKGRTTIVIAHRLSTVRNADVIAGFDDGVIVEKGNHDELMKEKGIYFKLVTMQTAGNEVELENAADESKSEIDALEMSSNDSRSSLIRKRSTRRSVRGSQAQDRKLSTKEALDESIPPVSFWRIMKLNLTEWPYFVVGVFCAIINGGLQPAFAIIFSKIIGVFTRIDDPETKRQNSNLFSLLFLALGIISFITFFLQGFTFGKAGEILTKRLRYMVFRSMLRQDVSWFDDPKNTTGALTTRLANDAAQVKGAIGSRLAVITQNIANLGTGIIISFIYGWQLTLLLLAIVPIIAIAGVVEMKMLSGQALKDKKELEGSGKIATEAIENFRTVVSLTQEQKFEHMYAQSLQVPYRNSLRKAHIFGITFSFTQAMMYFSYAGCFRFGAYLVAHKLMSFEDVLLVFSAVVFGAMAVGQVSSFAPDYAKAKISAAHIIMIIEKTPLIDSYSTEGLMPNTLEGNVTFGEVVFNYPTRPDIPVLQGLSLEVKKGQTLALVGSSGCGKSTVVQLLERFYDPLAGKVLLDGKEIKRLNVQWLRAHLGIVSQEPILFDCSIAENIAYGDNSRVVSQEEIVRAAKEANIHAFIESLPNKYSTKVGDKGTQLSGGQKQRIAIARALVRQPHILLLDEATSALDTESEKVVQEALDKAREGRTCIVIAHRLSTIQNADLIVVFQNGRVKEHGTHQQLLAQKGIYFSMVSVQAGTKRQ
Cytochrome P450 3A4, sequence (P08684 whole entry): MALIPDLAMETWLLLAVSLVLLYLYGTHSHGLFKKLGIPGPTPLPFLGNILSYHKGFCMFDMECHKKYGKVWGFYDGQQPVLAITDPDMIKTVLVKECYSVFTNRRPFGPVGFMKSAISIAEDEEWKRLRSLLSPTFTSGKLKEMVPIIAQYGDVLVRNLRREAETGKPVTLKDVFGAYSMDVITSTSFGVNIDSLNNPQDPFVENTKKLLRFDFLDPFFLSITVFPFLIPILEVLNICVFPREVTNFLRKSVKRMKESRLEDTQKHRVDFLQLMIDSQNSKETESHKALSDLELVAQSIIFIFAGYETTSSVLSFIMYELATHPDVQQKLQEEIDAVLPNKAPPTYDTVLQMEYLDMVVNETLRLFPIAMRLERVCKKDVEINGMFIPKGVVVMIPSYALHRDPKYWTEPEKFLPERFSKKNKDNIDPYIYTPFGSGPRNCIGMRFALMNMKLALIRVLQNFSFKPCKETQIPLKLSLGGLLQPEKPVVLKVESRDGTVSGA

For `COc1ccc(CCN(C)CCCC(C#N)(c2ccc(OC)c(OC)c2)C(C)C)cc1OC` (stereo not given), the “inhibition (INH)” value in [1] is “Dose-dependent effect”.
Consider `N#Cc1c(Nc2ccccc2Cl)nc(SCC(=O)NC(=O)Nc2ccccn2)nc1-c1ccc(F)c(F)c1`, for which the “fold change (FC)” value in [2] was 14.24. Further, the viability at 72 h, 2 µM in [3] and in [4] was greater than 90% in each case.
On to `CC(C)c1ccc(-c2nc(SCc3cn(CC(=O)NC(=O)Nc4ccccn4)nn3)nc(Nc3cccc(Cl)c3)c2C#N)cc1`, for which the “fold change (FC)” value in series [2] amounted to 2.71. The viability at 72 h, 2 µM in series [3] and in series [4] was greater than 90% throughout.
On to `COc1cc(-c2nc(SCC(=O)NC(=O)Nc3ccccn3)nc(Nc3ccc(Br)cc3)c2C#N)cc(OC)c1OC`, for which the entries for the “fold change (FC)” value in series [2], in [5] and in [6] were 190.27, 8.019 and 32.2, respectively. In addition, the result in the series with SW620/AD300 was inactive. For the same compound, the “inhibition (INH)” value at Cytochrome P450 3A4 is recorded as “Not Active”; in series [1], “Dose-dependent effect”; in series [7] it was “Active”. In addition, the viability at 72 h, 2 µM in [3] and in [4] was greater than 90% each time.
For `Cc1ccc(-c2nc(SCc3cn(CC(=O)NC(=O)Nc4ccccn4)nn3)nc(Nc3cccc(C(F)(F)F)c3)c2C#N)cc1`, the “fold change (FC)” value in [2] is 1.88. Further, the viability at 72 h, 2 µM in series [3] and in series [4] was greater than 90% throughout.
With `Cc1ccc(-c2nc(SCC(=O)NC(=O)Nc3ccccn3)nc(Nc3cccc(C(F)(F)F)c3)c2C#N)cc1`, in [2], the “fold change (FC)” value is on record as 6.06. Also, the viability at 72 h, 2 µM in [3] and in series [4] was greater than 90% each time.
As for `Cc1ccc(-c2nc(SCc3cn(CC(=O)NC(=O)Nc4ccccn4)nn3)nc(Nc3cccc(Cl)c3)c2C#N)cc1`, the “fold change (FC)” value in series [2] worked out at 13.42. In addition, the viability at 72 h, 2 µM in series [3] and in series [4] was greater than 90% each time.
`COc1cc(-c2nc(SCc3cn(CC(=O)NC(=O)Nc4ccccn4)nn3)nc(Nc3cccc(Cl)c3)c2C#N)cc(OC)c1OC`: the “fold change (FC)” value in series [2] worked out at 1.37. Moreover, the viability at 72 h, 2 µM in series [3] and in [4] was greater than 90% throughout.
With `COc1cc(-c2nc(SCC(=O)NC(=O)Nc3ccccc3)nc(Nc3cccc(Cl)c3)c2C#N)cc(OC)c1OC`, the “fold change (FC)” value in series [2] stood at 261.63; in series [5] it was 37.04; in series [6] it was 26.33. Besides, the outcome with SW620/AD300 was inactive. Moreover, the “inhibition (INH)” value at Cytochrome P450 3A4 is recorded as “Not Active”; in series [1], “Dose-dependent effect”; in series [7], “Active”. Besides, the viability at 72 h, 2 µM in [3] and in series [4] was greater than 90% each time.
As to `CC(C)c1ccc(-c2nc(SCc3cn(CC(=O)NC(=O)Nc4ccccn4)nn3)nc(Nc3ccccc3)c2C#N)cc1`, in series [2], the “fold change (FC)” value was 1.65. In addition, the viability at 72 h, 2 µM in series [3] and in series [4] was greater than 90% each time.
As to `COc1ccc(Nc2nc(SCc3cn(CC(=O)NC(=O)Nc4ccccn4)nn3)nc(-c3ccc(C)cc3)c2C#N)cc1`, in series [2], the “fold change (FC)” value came to 1.18. In addition, the viability at 72 h, 2 µM in [3] and in series [4] was greater than 90% throughout.
For the compound `COc1ccc(Nc2nc(SCC(=O)NC(=O)Nc3ccccn3)nc(-c3ccc(C(C)C)cc3)c2C#N)cc1`, in series [2], the “fold change (FC)” value was 2.17. Besides, the viability at 72 h, 2 µM in series [3] and in [4] was greater than 90% in each case.
`N#Cc1c(Nc2cccc(C(F)(F)F)c2)nc(SCc2cn(CC(=O)NC(=O)Nc3ccccn3)nn2)nc1-c1ccc(Br)cc1`: in series [2], the “fold change (FC)” value came out at 2.4. Besides, the viability at 72 h, 2 µM in series [3] and in series [4] was greater than 90% each time.
In the case of `N#Cc1c(Nc2cccc(Cl)c2)nc(SCC(=O)NC(=O)Nc2ccccn2)nc1-c1ccc(F)c(F)c1`, the “fold change (FC)” value in series [2] is on record as 4.37. The viability at 72 h, 2 µM in series [3] and in series [4] was greater than 90% each time.
For the compound `CC(C)c1ccc(Nc2nc(SCc3cn(CC(=O)NC(=O)Nc4ccccn4)nn3)nc(-c3ccc(Br)cc3)c2C#N)cc1`, the “fold change (FC)” value in [2] is 1.7. For the same compound, the viability at 72 h, 2 µM in series [3] and in series [4] was greater than 90% in each case.
In the case of `COc1ccccc1Nc1nc(SCc2cn(CC(=O)NC(=O)Nc3ccccn3)nn2)nc(-c2ccc(C)cc2)c1C#N`, the “fold change (FC)” value in series [2] came to 10.71. Also, the viability at 72 h, 2 µM in series [3] and in series [4] was greater than 90% in each case.
Consider `CC(C)c1ccc(-c2nc(SCc3cn(CC(=O)NC(=O)Nc4ccccn4)nn3)nc(Nc3ccccc3Cl)c2C#N)cc1`, for which the “fold change (FC)” value in [2] was 4.75. Further, the viability at 72 h, 2 µM in [3] and in [4] was greater than 90% each time.
For the compound `Cc1ccc(Nc2nc(SCC(=O)NC(=O)Nc3ccccn3)nc(-c3ccc(C(C)C)cc3)c2C#N)cc1`, the “fold change (FC)” value in series [2] is recorded as 1.64. Further, the viability at 72 h, 2 µM in series [3] and in series [4] was greater than 90% in each case.
`Cc1ccc(Nc2nc(SCc3cn(CC(=O)NC(=O)Nc4ccccn4)nn3)nc(-c3ccc(C)cc3)c2C#N)cc1`: the “fold change (FC)” value in [2] turned out to be 17.37. Moreover, the viability at 72 h, 2 µM in series [3] and in [4] was greater than 90% in each case.
With `CC(C)c1ccc(-c2nc(SCc3cn(CC(=O)NC(=O)Nc4ccccn4)nn3)nc(Nc3ccc(Cl)cc3)c2C#N)cc1`, in series [2], the “fold change (FC)” value is listed as 1.66. For the same compound, the viability at 72 h, 2 µM in series [3] and in series [4] was greater than 90% each time.
